Drawing on ChEMBL document CHEMBL1131620, “Identification of novel ligands for the gabapentin binding site on the alpha2delta subunit of a calcium channel and their evaluation as anticonvulsant agents” (J Med Chem, 1998), this text covers IC50 for 22 compounds.

Structures are written as SMILES.

This experiment can be described thus: Inhibition of specific binding of [3H]gabapentin to Gabapentin binding sites located on the alpha-2-delta subunit of calcium channel. Also on record: species or system Oryctolagus cuniculus. In outline: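 [3H]Gabapentin displacement from gabapentin sites on the calcium channel α2δ subunit. IC50 (nM) is the concentration giving half-maximal inhibition of specific radioligand binding.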
A word on the IC50: it is the concentration that inhibits the measured activity by half. In the case of `NCC1(CC(=O)O)CCCCC1C1CCCCC1` (configuration not stated), the IC50 is greater than 10000 nM.
For `COC1CCCCC1(CN)CC(=O)O` (configuration not stated) the value was greater than 10000 nM; for `NCC1(CC(=O)O)CCCC(c2ccccc2)C1` (configuration not stated), greater than 10000 nM.
The figure for `CCCC1CCCC(CN)(CC(=O)O)C1` (configuration not stated) is 3300 nM; for `C[C@H]1CC[C@@](CN)(CC(=O)O)CC1` it is 440 nM.
Turning to `CC1(C)CCCC(CN)(CC(=O)O)C1` (configuration not stated), the IC50 was determined as 880 nM.
The figure for `CC[C@H]1CC[C@@](CN)(CC(=O)O)CC1` is 700 nM; for `CCC1CCCC(CN)(CC(=O)O)C1` (configuration not stated) it is 280 nM.
The figure for `CC1(C)CC(C)(C)CC(CN)(CC(=O)O)C1` is greater than 10000 nM.
The figure for `NC[C@]1(CC(=O)O)CC[C@@H](c2ccccc2)CC1` is greater than 10000 nM; for `C[C@H]1CC[C@](CN)(CC(=O)O)CC1` it is greater than 10000 nM.
`CC(C)C1CCCC(CN)(CC(=O)O)C1` (configuration not stated): the 50% inhibitory concentration (IC50) stood at 6270 nM.
For the compound `NCC1(CC(=O)O)CCOCC1`, the IC50 was 2380 nM.
`CC1CCCC(CN)(CC(=O)O)C1` (configuration not stated): the IC50 was greater than 10000 nM.
As to `NCC1(CC(=O)O)CCSCC1`, the IC50 was determined as 385 nM.
For `CC1(C)CCC(CN)(CC(=O)O)CC1` the value was 1310 nM; for `C[C@@H]1CCC[C@@](CN)(CC(=O)O)C1`, 42 nM.
For `C[C@H]1CCC[C@](CN)(CC(=O)O)C1` the value was 73 nM; for `NCC1(CC(=O)O)CCNCC1`, greater than 10000 nM; for `C[C@@H]1C[C@H](C)CC(CN)(CC(=O)O)C1` (stereo in doubt; 27), 140 nM.
As to `C[C@@H]1C[C@H](C)CC(CN)(CC(=O)O)C1` (stereo in doubt; 28), the IC50 was greater than 10000 nM.
The figure for `NCC1(CC(=O)O)CCCCC1` [GABAPENTIN] is […].
